# Results as given in the EternaBench riboswitch data.
# System: MS2 coat protein
# Assay: apparent Kd, MS2 coat protein; higher = weaker binding; RNA-MaP array; FMN 200 µM where present
# Summary of the method: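 The apparent Kd comes from binding curves fitted cluster by cluster, filtered, and summarised as a median. Those curves followed SNAP-549-labelled MS2 coat protein from 0.7 or 1.5 nM, doubling to 3 µM, on Illumina sequencing-chip clusters where stalled E. coli RNA polymerase had transcribed the designs, without and then with constant ligand. The buffer was 100 mM Tris-HCl pH 7.5, 80 mM KCl, 4 mM MgCl2, BSA, DTT, yeast tRNA and Tween-20, and green signal was normalised to red-channel RNA signal and control-cluster median Fmax.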
# [1] = designed as: OFF switch for flavin mononucleotide, no ligand
# [2] = ligand present: flavin mononucleotide, designed as: OFF switch for flavin mononucleotide
# [3] = designed as: ON switch for flavin mononucleotide, no ligand
# [4] = ligand present: flavin mononucleotide, designed as: ON switch for flavin mononucleotide
Sequence,apparent Kd [1] [nM],apparent Kd [2] [nM],apparent Kd [3] [nM],apparent Kd [4] [nM]
AAUAUAAAGAGCUGGCUCCAAAUAACAUGAGGAUCACCCAUGUAGGAUAUCAGCACGAUAAGUGCUGAGAAGGACAUCCAGCUC,15,15.6,–,–
AAUAUAAGAGCUGGACUCUAAAGAACAUGAGGAUCACCCAUGUAGGAUAUCAGCACGAUAAGUGCUGAGAAGGACAACCAGCUC,14.1,14.6,–,–
AAUAUAUUAAGUGAGGAUAUCAUAGAAAAAACAUGAGGAUCACCCAUGUGGGAAACCUGGUCGGGUGAGAAGGCACUUAAUAUAU,–,–,992,88.4
AAUAUGAGCUGGAAUAAACCUGAAACAUGAGGAUCACCCAUGUAGGAUAUCAGCACGAUAAGUGCUGAGAAGGACAACCAGCUC,14.6,16.6,–,–
AAUAUGUUGCAGAAGGCUAUAUUGUGGUAGUACCUCAUGACAUGAGGAUCACCCAUGUUUGUGUUGGAGGAUAUGCAAUAUAUU,16.2,64.9,–,–
AAUCCACAUGAGGAUCACCCAUGUCAGGAUAUCGCGCGCGCGUUUUCGGUCUUUCGCGCGAGAAGGGACGACUG,16.1,18.8,–,–
AAUCGGGAGCAGAAGGCAUGUCAUAAGACAUGAGGAUCACCCAUGUAGUUAAGAUGAAAAUCGCAUGAGGAUAUGCUCCCGUAA,–,–,115,18.5
AAUGCCGUAGGAUAUAUAUGGCAGAUCGCACGUCCUGAAAGACAUGAGGAUCACCCAUGUAGAAGGGCGGAAAC,14.7,17,–,–
AAUGGCUGGUGAACUUGGUCACAUGAGGAUCACCCAUGUUAUGAGGAUAUCGCUGCACAUUGACGUGAGAAGGCAUAGCAAGCC,132,453,–,–
AAUUAGGUCACAGGAUAUACUACAUCCAAUGCUGUAGAAGGGUGACACAUUCUGUGCAGACAUGAGGAUCACCCAUGUAACCAC,–,–,27.9,12.8
AAUUAUAUACAGAAGGAGUUAAAAGGAGUAUUACUAGGAUAUGUUCACAUGAGGAUCACCCAUGUCAUAUUGGGAUUUAUUUUU,27.2,25.7,–,–
AAUUAUUGAUGAGGAUAUUGUGGUGAAACACCACAAGAAGGCAUUAUACACAUGAGGAUCACCCAUGUGAGCCUGAUGCAUAUA,17.3,28.9,–,–
AAUUUAAUACAUGAGGAUCACCCAUGUAAAUUAAUUAAGAUCAAGGAUAUCAGCUCGUUUAGAGCUGAGAAGGUGAUCACAUGU,–,–,343,97
AAUUUAAUACAUGAGGAUCACCCAUGUAAUACUUGUAAGAUCAAGGAUAUCAGCUCGUUUAGAGCUGAGAAGGUGAUCACAUGU,–,–,58.2,198
AAUUUACAGCUAGGAUAUACAUGAGGAUCACCCAUGUAACGAUCGGAUCUUAUGAUCGUAUCCGUGUAGAAGGAGCAAAUAAGA,6.46,6.39,–,–
AAUUUACAUGAGGAUCACCCAUGUCAGGAUAUGGUUUUAUUUUUUUCUUUUUUUGAUUCCAGAAGGGACAGUUA,148,79.6,–,–
AAUUUCAGAUGAGGAUAUUGACAUGAGGAUCACCCAUGUAUUUGGGAAUGUUUACUGAAUUCUUACGAGAAGGUAUACGAACUU,296,200,–,–
AAUUUGGUCGUAGGAUAUCGGAAGCGGUGCGAACGAGAAGGGCGACAUGAGGAUCACCCAUGUAGCCACGAAGGCGAUCCUUGG,9.75,16.3,–,–
ACAAAUGGAGGAUAUACAUGAGGAUCACCCAUGUUUAUCCUACAUAUGUGAUAAUAAUGUAGAAGGCCAUUUGA,12.5,16.2,–,–
ACAAAUGGAGGAUAUACAUGAGGAUCACCCAUGUUUAUCCUACAUAUGUGAUCCUCAUGUAGAAGGCCAUAUGA,11,10.6,–,–
ACAAUAGUAUCACAUGUAUUACAUGAGGAUCACCCAUGUAACUAGGAUAUGUUUUAGAAUUUACAACAGAAGGAGUUAUUAUGU,8.48,14.1,–,–
ACACAUGAGGAUCACCCAUGUAGCUGGCGUCUGUGCCAGCCACAGGAUAUACGGCAACACAAGCCGUAGAAGGGUGAUAAACAC,–,–,85.3,36.5
ACACGACAUGAGGAUCACCCAUGUGAGGAUAUCGAUCUACACUAUGCCCAUAGUCUCUCGAGAAGGCACACUAA,30.6,31.7,–,–
ACACGGUAUGUAGGAUAUGCAUAGCAUUGCUAUGCAGAAGGACAUGAGGAUCACCCAUGUAUGUAUUCCAUACUAAUCCCGUGU,5.49,5.58,–,–
ACAGCUGAAGGAUAUACUUGGGAAAAAAAAAAAAAAAAAAAACAUGAGGAUCACCCAUGUAGAAGGUCAGCUGA,103,60,–,–
ACAUACAUUCGAGGAUAUCGGUGAACAAAUUAACGAGAAGGCGAUAAAAUUUUUAAUCUUAUGAACAUGAGGAUCACCCAUGUA,–,–,21.3,18.5
ACAUCACAUGAGGAUCACCCAUGUCAGGAUAUCGACUGAACAGCUUCGGCUGUUCAGUCGAGAAGGGACAAUUA,66.5,131,–,–
ACAUGAGAGAUAGGAUAUCUUGUACCUACAUGUGACAUGAGGAUCACCCAUGUGGUAAGUAUGAGGGAGAAGGGUCAGAUAUGU,–,–,57.9,55.9

Sequence,apparent Kd [1] [nM],apparent Kd [2] [nM],apparent Kd [3] [nM],apparent Kd [4] [nM]
ACAUGAGGAUCACCCAUGUAAUGAAGGGUACUAUACUAAACGUAGGAUAUCGAUGUAAGAUUGUACGAGAAGGACGAUUGCCUU,–,38.8,–,–
ACAUGAGGAUCACCCAUGUAUACAUAGGAUAUUGGUGAUCAGGCAUGUUUUACAGGAUAUGUCUGCGAGAAGGAUGCACGUUGC,–,–,810,452
ACAUGAGGAUCACCCAUGUAUACAUAGGAUAUUGGUGAUCAGGGAUGUUUUACAGGAUAUGUCUGCGAGAAGGAUGCAAGAUGU,–,–,398,69
ACAUGAGGAUCACCCAUGUAUUUGUAGGAUAUACUCUAUUGUUUAUUACUCUAGUUAAUAUGUUUGUAGAAGGACAUUACAUGA,7.94,10.8,–,–
ACAUGAGGAUCACCCAUGUGAGGAUCACCCAUGUUAUAUUUCAGAAGGCUCGUUUGUUUGAGGAGAGAGGAUAUGGAAUAUAGG,127,84.7,–,–
ACAUGAGGAUCACCCAUGUGUACAUAGGAUAUUGAGGAUUAGGGAUAAAGUGAAGAGAUUGCCCACAAGAAGGAUGAAAGUGUU,–,–,9.82,8.82
ACAUGAGGAUCACCCAUGUGUACAUAGGAUAUUGAUGAUUAUGGUUUAAGAAAAGUAAUUGCCCACAAGAAGGAUGCCUCAUCU,–,–,36.5,27.7
ACAUGAGGAUCACCCAUGUUAAACGAGGAUAUAUGACUGCACAUGAGGUUCACCCAUGUUCUGCCGUAGAAGGUGUAAAUAAUU,–,–,43.3,42.8
ACAUGAGGAUCACCCAUGUUAAGCGAGGAUAUUUCACUGCACAUGAGGUUCGCCCAUGUCCUGCGGAAGAAGGUGCGAAUAAUU,–,–,33.4,17.1
ACAUGAGGAUCACCCAUGUUAUAUGGGAAUUAAUUUAUUUGUAGAAGGAUGUUUUCUUGUUAGUCAUAGGAUAUACUAUUAAAU,255,158,–,–
ACAUGAGGAUCACCCAUGUUUUUCGGGUACUCUUUUUACAGCAAGGAUAUGCAUUAUUUAUGUACGCAGAAGGUGCUUUACGUC,77,138,–,–
ACAUGAUAUGUAGGAUAUCACAACAUGAGUUUUAUUAUUGUUAUUUAUGAUUGAGAAGGACAUUUACAUGAGGAUCACCCAUGU,17.8,12.3,–,–
ACAUGAUAUGUAGGAUAUCACAUUAAUUGAUUAAUAUUUGAAUAUAGGAUUUGAGAAGGACAUUUACAUGAGGAUCACCCAUGU,20.1,14.4,–,–
ACAUGAUAUGUAGGAUAUCACAUUAAUUGUUUUAUAAUUGUAUUUUGGAUUUGAGAAGGACAUUUACAUGAGGAUCACCCAUGU,15.6,12.3,–,–
ACAUGCGGAUGAGGAUAUUCAUCCAUGAGGAUAGAAGAAGGCAUACAUGAGGAUCACCCAUGUAUACGCAUGAGGAUCCCUUAU,23.6,28.7,–,–
ACAUGCUGCCGGCAGGAUAUCGCUUGGCGGACAUGAGGAUCACCCAUGUGAGAAAGUCGCGCGCGCGAGAAGGGCCAUGGUAUCAG,–,–,98.2,80
ACAUGUACAGAGGAUAUGCGCCUUGGCAACGGUGUAGAAGGCUGAACAUGAGGAUCACCCAUGUGCAAUCCAGC,28.4,146,–,–
ACAUGUUAUGUAGGAUAUUAUACACAUGAGGAUCACCCAUGUAACCGGAGGCUUUACUAUGAGUAUGAGAAGGGUAUGAACAUG,138,145,–,–
ACCAAUGCAGGAUAUACAUGAGGAUCACCCAUGUAUAACCUACAUAGAUGAUCAUCAUGUAGAAGGGCAUUGGA,12.5,10.1,–,–
ACCAAUGGAGGAUAUACAUGAGGAUCACCCAUGUUUAUCCUACAUAGGUGAAAAACAUGUAGAAGGCCAUUGGA,14.8,13.2,–,–
ACCAGCUCGUCAGGAUAUACGUCACUGCGUCAGCAGUGUGGUAAGAUCACAUGAGGAUCACCCAUGUAGAAGGGACGAGCUGAU,13.3,245,–,–
ACCAUGGUACAGAAGGGCAAUUUAUUUAUUUAUUAUUUAGUACUGCAUUGCAGGAUAUGUUUAACAUGAGGAUCACCCAUGUAC,–,–,31.8,21.4
ACCAUGUAAGGAUAUGCGCGGCCCUAAAUCAAUGAGCAAGCGCAGAAGGUACAUGAGGAUCACCCAUGUCACCG,16.6,51.4,–,–
ACCAUUUACUAAUCUUCUAUACAUGAGGAUCACCCAUGUUUUGAGGAUAUCAGCGUGAAACACGCUGAGAAGGCAAAACAUUCG,72,393,–,–
ACCGUAUGAACAUGAGGAUCACCCAUGUAAACGGAAACGAAUGAGGAUAUCGAUAGCAAAGCUAUCGAGAAGGCAUGGGACGGU,–,–,64.5,26.8
ACCUAGCCCAGGCCCACGGCAUCACAGGAUAUGCCGAUAACAUGAGGAUCACCCAUGUCAACUCCGCAGAAGGGUGAUAUCGUG,–,–,89.2,13.5
ACCUCACAUGAGGAUCACCCAUGUCAGGAUAUCUUUUAAAACAGCAAUCCUGUCGCUGAGAGAAGGGACAUUAA,27.6,35.6,–,–
